Bioassay records deposited in PubChem by several laboratories.
ALR inh: blocks human ALR sulfhydryl oxidase activity | inhibition, % (concentration not given with the values) | AID 485317 | purified ALR, DTT oxidation, H2O2 HRP-luminol luminescence | actives 3.8% (n = 290,000) | P55789;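 active means mean replicate inhibition above about 79%, with every replicate also reaching it, limit read from the data; inconclusive means only one of the two criteria met; inactive means mean below limit and not every replicate reaching it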
HSF1 inhib: HSF1 inhibition; NIH3T3-HGL HSE-luciferase, MG132-induced, luminescence 8 h; active compounds read low; activity change, negative = inhibition, % at 7.5 µM (by protocol); actives 0.77% (n = 300,000); AID 2098;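 active means more than half of replicate wells show activity change below -50%, luminescence cut by over half; inconclusive means some wells, but at most half, below -50%; inactive means no replicate well below -50%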;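 further: luciferase reports HSF-1 transcriptional activity via heat shock element; 0% = median of DMSO wells and -100% = zero luminescence signal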
HCV core dimer: HCV core protein dimerization inhibition; TR-FRET GST/Flag-core106 dimerization, 1536-well; inhibition, % at 5 µM; actives 0.33% (n = 300,000);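 active means inhibition above the mean of all tested compounds plus 3 SD, set per screening campaign, cut at about 45% in these data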
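Material: Tagged HCV core106 pair (GST and Flag) | Amount: GST-core106 13.5 nM, Flag-core106 17 nM | Medium: KF-containing HEPES buffer, pH 7.45, DTT, CHAPS, BSA | Reagent: Eu donor and XL665 acceptor anti-tag antibodies | Schedule: 4 h at 22.5 °C | Technique: Time-resolved FRET, ex 340 nm, em 617 and 671 nm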
AI-2 QS modul: modulators of Vibrio harveyi AI-2 quorum sensing system; Vibrio harveyi JMH597 AI-2 luminescence/OD600 ratio, 9 h; active compounds read low; strain lacks LuxN and CqsS sensors; 0 = neutral-control median; activity change, % at 7.5 µM; actives 0.4% (n = 300,000); in the data active means activity change below about -75%, passing the limit was not always enough; inconclusive means no clear call, values can overlap the other calls;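 further: luminescence divided by OD600 gain over 9 h not by final OD600 alone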
PHOSPHO1 block: blocks human PHOSPHO1 phosphatase activity; recombinant PHOSPHO1, absorbance phosphatase assay; inhibition, % at 13.3 µM; actives 1.1% (n = 290,000); in the data active means inhibition above about 60%
Target sequence (Q8TCT1 whole entry, looked up): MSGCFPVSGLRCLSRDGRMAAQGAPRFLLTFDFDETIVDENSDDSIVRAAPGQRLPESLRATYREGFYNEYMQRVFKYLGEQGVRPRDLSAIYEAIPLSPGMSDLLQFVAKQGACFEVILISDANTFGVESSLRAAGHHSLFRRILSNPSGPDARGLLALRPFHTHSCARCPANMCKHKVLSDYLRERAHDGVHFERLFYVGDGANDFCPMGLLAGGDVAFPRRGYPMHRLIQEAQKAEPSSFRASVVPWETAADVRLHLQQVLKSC
HSF1 activator: increases HSF-1 driven luciferase reporter signal; NIH3T3-HGL HSF-1 luciferase reporter, MG132, 8 h; 100% = twice DMSO control signal; activation, % at 9 µM; actives 1.7% (n = 300,000); AID 504408;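 active means mean replicate activation of at least 50% with a set share of replicates each reaching 50%; inconclusive means only one of those two conditions met; inactive means mean below 50% and too few replicates reaching it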;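 further: 0% = median of the neutral control wells and 100% = twice that signal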
* = called active by the depositor; ? = inconclusive; . = no result shown. Compounds with a hit are over-represented: about 6.8% of the library has one in this group of screens.

SMILES	ALR inh	HSF1 inhib	HCV core dimer	AI-2 QS modul	PHOSPHO1 block	HSF1 activator
O=C(NCc1ccccc1C(F)(F)F)C1CC(c2ccc(C(F)(F)F)cc2)=NO1 (stereo not given)	50	-65*	-15	0	26	-72
O=C(O)CCC(=O)NCc1cn(-c2ccccc2)nc1-c1cccc(Br)c1	-3	-3	-1	6	20	7
CCOC(=O)c1ccc2nc(Nc3nc4ccc(F)cc4s3)sc2c1	-11	-80*	4	10	-46	-82
O=C(Nc1ccc(Cl)cc1)Nc1ccccc1C(=O)O	14	24	1	8	-12	54*
Cc1cccc(OCC(=O)N/N=C/C=C/c2ccco2)c1	0	21	28	23	-12	17
CCOC(=O)COn1c(-c2cccc(Cl)c2)nc2ccc([N+](=O)[O-])cc21	-12	18	-3	27	65*	31
CCCCn1c(SCc2c(C)noc2C)nc2cc(S(N)(=O)=O)ccc21	.	30	8	20	33	52*
c1ccc(N2N=C(c3cccs3)CC2c2ccco2)cc1 (stereo not given)	97*	24	2	16	25	?
CCCC1=NN2C(=N)/C(=C\c3cc(C)n(Cc4ccccc4)c3C)C(=O)N=C2S1	6	14	13	-8	46	7
CC(C)C(=O)Nc1nnc(SCc2cccc(F)c2)s1	.	-19	2	7	53	-29
Cn1c(COc2cccc3cccnc23)nnc1SCC(=O)O	-22	-6	-1	1	35	-3
Cc1nn(CC(=O)NNC(=O)c2cccc(Br)c2)c(C)c1[N+](=O)[O-]	-6	-8	5	3	38	-5
Cc1ccc(CN2CCCC(C(=O)N3CCCC3)C2)cc1 (stereo not given)	-7	-1	2	17	35	-1
C=CCn1c(-c2ccc(Cl)cc2)c[nH]c1=S	97*	4	-2	6	94*	25
C[C@H](C(=O)NCc1ccccc1)C(=O)c1ccccc1	-13	-1	-1	5	29	22
O=C(CCc1ccccc1)OCC(=O)c1ccc([N+](=O)[O-])cc1	-2	-3	6	24	-28	9
CCOc1ccc(C(=O)NCC(=O)N2CCC3CCCCC3C2)cc1OCC (stereo not given)	1	-6	6	9	-1	13
Cc1cc(C(=O)NCCC2=CCCCC2)ccc1[N+](=O)[O-]	-5	39	4	22	26	58*
CC1SC(c2ccc(F)cc2)N(CCc2ccccc2)C1=O (stereo not given)	.	17	0	1	24	-1
O=C(N/N=C/C(Br)=C/c1ccccc1)c1ccc([N+](=O)[O-])cc1	-2	47	5	12	32	59*
Cc1cc(C)nc(NC(=O)c2ccc(Br)cc2)n1	0	-3	8	8	18	-14
COc1ccccc1/C=N/NC(=O)C1=NNC(c2ccccc2)(c2ccccc2)C1	.	-1	54*	46	-1	-13
Cc1cc2c(cc1C)C(c1cccc([N+](=O)[O-])c1)CC(=O)N2 (stereo not given)	42	33	-6	5	-9	63*
Cc1ccc(-c2cc(C(=O)NCc3ccco3)c3ccccc3n2)s1	2	7	47*	4	-4	15
c1cncc(-c2nc(-c3ccc4c(c3)OCCO4)cs2)c1	-5	32	-14	-6	35	64*
c1ccc2sc(SN3CCOCC3)nc2c1	7	7	-5	11	66*	6
CCOC(=O)C1=C(COC(=O)CCc2ccccc2)NC(=O)NC1C (stereo not given)	-5	.	.	.	.	.
CCCCN1C2=NCCCN2c2ccccc21	0	2	0	26	23	4
COCCCNC(=S)NNC(=O)c1csc(C)n1	.	4	-9	17	17	18
CCOC(=O)c1c(-c2ccco2)csc1NC(=O)CSc1nnc(N)s1	6	14	48*	-5	25	16
